Measurements from different studies.
Target: Activin receptor type-1B (ACVR1B, Homo sapiens, UniProt P36896)
One construct used (P36896 24-505): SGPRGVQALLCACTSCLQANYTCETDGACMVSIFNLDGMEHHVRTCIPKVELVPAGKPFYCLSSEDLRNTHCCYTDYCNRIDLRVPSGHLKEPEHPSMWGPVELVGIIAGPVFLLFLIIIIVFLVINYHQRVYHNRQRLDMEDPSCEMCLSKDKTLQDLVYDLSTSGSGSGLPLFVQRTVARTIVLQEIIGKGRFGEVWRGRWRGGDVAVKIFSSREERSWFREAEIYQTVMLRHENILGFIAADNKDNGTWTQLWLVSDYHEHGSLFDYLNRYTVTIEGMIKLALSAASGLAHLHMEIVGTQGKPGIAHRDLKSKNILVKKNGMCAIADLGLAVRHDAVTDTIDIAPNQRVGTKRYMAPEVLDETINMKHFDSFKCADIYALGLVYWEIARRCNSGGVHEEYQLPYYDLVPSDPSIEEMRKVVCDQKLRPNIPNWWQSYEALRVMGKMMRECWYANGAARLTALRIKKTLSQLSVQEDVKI

| Structure (SMILES) | read-out | action | technique | concentration | quantity | result |
| --- | --- | --- | --- | --- | --- | --- |
| O=C(N1CCS(=O)(=O)CC1)N1C[C@H](c2ccc(OC(F)(F)F)cc2)C[C@H](c2nc(C3CC3)no2)C1 | cell-free assay |  | competition with immobilised ligand | 1 µM | remaining binding | 100% |
| Cc1ccc(Nc2nccc(N(C)c3ccc4c(C)n(C)nc4c3)n2)cc1S(N)(=O)=O | cell-free assay | inhibitor |  | 0.3 µM | inhibition | -22% |
| Cn1c2c(Cl)c(Cl)ccc2c2cc(N)[nH]c(=O)c21 | thermal stability |  | DSF | 10 µM | ΔTm | 3.9 °C |
| Cn1cc(Cl)c2c(Oc3c(F)cc(Nc4cc(Cl)nc(N)n4)cc3F)ccnc21 | cell-free assay |  | competition with immobilised ligand | 0.1 µM | remaining binding | 98% |
| COc1cc(-c2cc(-c3ccc(N4CCNCC4)cc3)cnc2C)cc(OC)c1OC | enzyme activity | inhibitor |  | 0.1 µM | inhibition | 9% |
| Cn1c2c(c3ccc(Cl)c(Cl)c31)C(C#N)C1(CCN(C(=O)OC(C)(C)C)CC1)NC2=O (racemic) | thermal stability |  | DSF | 10 µM | ΔTm | -0.1 °C |
| O=C(CSc1nc2nccnc2c(=O)n1CCc1ccccc1)Nc1nccs1 | enzyme activity | inhibitor |  | 10 µM | inhibition | 4% |
| CO[C@@H](C)c1c(Nc2ccc([C@H](N(C)C(=O)C3CCS(=O)(=O)CC3)C(F)(F)F)cc2)cnc2cc(Cl)nn12 | cell-free assay |  | competition with immobilised ligand | 1 µM | remaining binding | 72% |
| COc1cc(Cl)c(C(=O)N[C@@H](CN[C@H]2CC[C@@H](N)CC2)Cc2ccc(C#N)cc2)cc1-c1ccc(CN[C@H](C)c2ccc(C)cc2)o1 | enzyme activity | inhibitor |  | 1 µM | remaining activity | 92% |
| CCCS(=O)(=O)Nc1ccc(F)c(C(=O)c2c[nH]c3ncc(-c4ccc(Cl)cc4)cc23)c1F | enzyme activity | inhibitor |  | 1 µM | inhibition | < 10% |
| O=C1NC(=O)c2cc(Nc3ccc(F)cc3)c(Nc3ccc(F)cc3)cc21 | cell-free assay |  |  | 0.5 µM | remaining signal | 94.2% |
| CCCOc1ccc(OC)c(F)c1C(=O)c1ccc(C(=O)N[C@@H]2CNC[C@H]2NC(=O)c2ccc3[nH]ncc3c2)cc1 | enzyme activity | inhibitor |  | 10 µM | remaining activity | 91% |
| Cc1cnc(NC2CCOCC2)nc1-n1cnc(C(=O)NC(CN)c2cc(F)cc(Cl)c2)c1 (centres unmarked) | enzyme activity | inhibitor | radiometric | 1 µM | remaining activity | 109% |
| CN(C)C1CCN(CC#Cc2nn(C3CCCC3)c3nc(NCc4ccccc4)ncc23)C1 (centres unmarked) | enzyme activity | inhibitor | FRET | 10 µM | inhibition | -8% |
| Clc1ccc(Nc2nnc(Cc3ccncc3)c3ccccc23)cc1 | cell-free assay |  |  | 0.5 µM | remaining signal | 108% |
| CN1CCC2(CC1)NC(=O)c1c(c3ccc(Cl)c(Cl)c3n1C)C2C#N (racemic) | thermal stability |  | DSF | 10 µM | ΔTm | 0.3 °C |
| CNC(=O)c1cc(Oc2ccc(NC(=O)Nc3ccc(Cl)c(C(F)(F)F)c3)cc2)ccn1 | cell-free assay | inhibitor |  | 10 µM | inhibition | 17% |
| c1ccc(N2CCN(Cc3nc4ccccc4[nH]3)CC2)nc1 | cell-free assay |  | competition with immobilised ligand | 1 µM | remaining binding | 85% |
| Cc1sc(C(=O)NC2COC2)cc1-n1cc(NC(=O)Nc2c(F)cccc2Cl)cn1 | enzyme activity | inhibitor |  | 10 µM | remaining activity | 78.5% |
| CC1(C)NC(=O)c2[nH]c3c(Cl)c(Cl)ccc3c2C1C#N (centres unmarked) | thermal stability |  | DSF | 10 µM | ΔTm | 1.6 °C |
| CNCc1ccccc1-c1csc([C@H](C)Nc2nc(C)nc3cc(OC)c(OC)cc23)c1 | cell-free assay |  | competition with immobilised ligand | 1 µM | remaining binding | 100% |
| CC(C)(C)c1nc2c(s1)c1nc(N)ncc1c1ccc(NS(=O)(=O)c3c(F)cccc3F)c(F)c12 | enzyme activity | inhibitor | radiometric | 1 µM | remaining activity | 84% |
| COc1cc2ncnc(Nc3ccc(Oc4ccccc4)c(C)c3C)c2cc1OC | enzyme activity | inhibitor |  | 1 µM | inhibition | -3% |
| O=C(NC[C@@H]1[C@H]2CN(C(=O)OCc3cc(C(F)(F)F)cc(C(F)(F)F)c3)C[C@@H]12)c1ccc2[nH]nnc2c1 | cell-free assay |  | competition with immobilised ligand | 1 µM | remaining binding | 100% |
| N#CCCc1ccc2c(c1)-c1[nH]c3ccc([N+](=O)[O-])cc3c1CC(=O)N2 | cell-free assay |  |  | 0.5 µM | remaining signal | 110% |
| O=C(O)[C@@H]1[C@@H](Cn2nnc3ccccc3c2=O)CC[C@H]1C(=O)c1ccc(OCCC2CCOCC2)cc1 | cell-free assay |  | competition with immobilised ligand | 1 µM | remaining binding | 100% |
| Cn1c2c(Cl)c(Cl)ccc2c2cc[nH]c(=O)c21 | thermal stability |  | DSF | 10 µM | ΔTm | 3.1 °C |
| C[C@H](c1ccc(F)cc1)N(Cc1cccc(C(=O)O)c1)C(=O)c1cnc2ccccc2c1 | cell-free assay |  | competition with immobilised ligand | 1 µM | remaining binding | 100% |
| CC(C)(O)[C@H]1CC[C@H](Nc2ccc3ncc(-c4cccc(C(F)(F)F)c4)n3n2)CC1 | enzyme activity | inhibitor |  | 1 µM | remaining activity | 100% |
